In ChEMBL document CHEMBL1152738, “Synthesis and in vitro antitubercular activity of a series of quinoline derivatives” (2009):
In brackets after ≈: the same amount, converted by molar mass.

Test system: Mycobacterium tuberculosis
Experiment: Antitubercular activity against Mycobacterium tuberculosis H37Rv after 5 days by microplate alamar blue assay
Type: functional
Conditions: 120 h
Method in brief: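 M. tuberculosis H37Rv (ATCC 27294, rifampin- and isoniazid-susceptible) tested by MABA. Compounds serially diluted directly in Middlebrook 7H9 broth in 96-well plates, which were sealed and incubated at 37 °C for 5 days. A fresh 1:1 Alamar Blue/10% Tween 80 mix was then added and plates were incubated 24 h more. MIC was the lowest concentration preventing the blue-to-pink colour change.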

| SMILES | MIC [µg/mL] |
| --- | --- |
| CCN(CC)Cc1cc(Nc2ccnc3cc(Cl)ccc23)ccc1O.Cl | 100 |
| NCCCNc1ccnc2cc(Cl)ccc12 | > 100 |
| NCCCCNc1ccnc2cc(Cl)ccc12 | > 100 |
| NCCCCCCNc1ccnc2cc(Cl)ccc12 | 25 (≈ 90 µM) |
| CC(C)NCCNc1ccnc2cc(Cl)ccc12 | > 100 |
| ClCCNc1ccnc2cc(Cl)ccc12 | 12.5 (≈ 51.8 µM) |
| OCCNc1ccnc2cc(Cl)ccc12 | > 100 |
| OCCNc1ccnc2ccccc12 | > 100 |
| ClCCNc1ccnc2ccccc12 | > 100 |
| [N-]=[N+]=Nc1ccnc2cc(Cl)ccc12 | > 100 |
| ClCCCNc1ccnc2cc(Cl)ccc12 | 50 (≈ 196 µM) |
| Nc1ccnc2cc(Cl)ccc12 | > 100 |
| N#CCCNc1ccnc2cc(Cl)ccc12 | > 100 |
| CCCNCCNc1ccnc2cc(Cl)ccc12 | 100 (≈ 379 µM) |
| CCCNc1ccnc2cc(Cl)ccc12 | 50 (≈ 227 µM) |
| CC(C)Nc1ccnc2cc(Cl)ccc12 | 50 (≈ 227 µM) |
| CCCCNc1ccnc2cc(Cl)ccc12 | 12.5 (≈ 53.3 µM) |
| OCCCNc1ccnc2cc(Cl)ccc12 | > 100 |
| CC[C@H](CO)Nc1ccnc2cc(Cl)ccc12 | > 100 |

| SMILES | MIC [µg/mL] |
| --- | --- |
| CCCCNc1ccnc2ccccc12 | 50 (≈ 250 µM) |
| [N-]=[N+]=NCCNc1ccnc2cc(Cl)ccc12 | 50 (≈ 202 µM) |
| NCCCCCCCCNc1ccnc2cc(Cl)ccc12 | 6.25 (≈ 20.4 µM) |
| NCCCCCCCCCCNc1ccnc2cc(Cl)ccc12 | 3.12 (≈ 9.34 µM) |
| CCCCNCCNc1ccnc2cc(Cl)ccc12 | > 100 |
| CNCCNc1ccnc2cc(Cl)ccc12 | > 100 |
| Clc1ccc2c(NCCNC3CCCCC3)ccnc2c1 | 100 (≈ 329 µM) |
| OCCNCCNc1ccnc2cc(Cl)ccc12 | > 100 |
| CCC(CCl)Nc1ccnc2cc(Cl)ccc12 (configuration not stated) | 50 (≈ 186 µM) |
| Clc1ccc2c(NCCNCc3ccccc3)ccnc2c1 | 50 (≈ 160 µM) |
| CC[C@@H](CO)Nc1ccnc2cc(Cl)ccc12 | > 100 |
| NCCNc1ccnc2cc(Cl)ccc12 | > 100 |
| CNc1ccnc2cc(Cl)ccc12 | 100 (≈ 519 µM) |
| CCC(CO)Nc1ccnc2cc(Cl)ccc12 (racemic) | > 100 |
| OC(c1cc(C(F)(F)F)nc2c(C(F)(F)F)cccc12)C1CCCCN1 (configuration not stated) [MEFLOQUINE] | 25 (≈ 66.1 µM) |
| COc1cc(NC(C)CCCN)c2ncccc2c1 (configuration not stated) [PRIMAQUINE] | 50 (≈ 193 µM) |
| C=C[C@H]1CN2CC[C@H]1C[C@H]2[C@H](O)c1ccnc2ccc(OC)cc12 [QUININE] | 100 (≈ 308 µM) |
| Nc1ccnc2ccccc12 [QUINOLIN-4-AMINE] | > 100 |
